Data reported in ChEMBL document CHEMBL4028850, “Identification and Optimization of Pyrrolo[3,2-d]pyrimidine Toll-like Receptor 7 (TLR7) Selective Agonists for the Treatment of Hepatitis B” (J Med Chem, 2017).

What was measured:
[1] = Activation of NFkappaB (unknown origin) expressed in HEK293 cells after 6 hrs luciferase reporter gene assay; type: cell-based; details: human
Procedure, shortened: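 HEK293 cells were transfected with the NFκB-luciferase reporter alone, with no TLR vector, to detect direct NFκB activation.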

[2] = Intrinsic clearance in mouse liver microsomes at 1 uM after 60 mins; type: ADME, microsome; details: read-out: CLH
[3] = Intrinsic clearance in rat liver microsomes at 1 uM after 60 mins; type: ADME, microsome; details: read-out: CLH
[4] = Intrinsic clearance in dog liver microsomes at 1 uM after 60 mins; type: ADME, Canis lupus familiaris, microsome; details: read-out: CLH
[5] = Intrinsic clearance in cynomolgus monkey liver microsomes at 1 uM after 60 mins; type: ADME, Macaca fascicularis, microsome; details: read-out: CLH
[6] = Intrinsic clearance in human liver microsomes at 1 uM after 60 mins; type: ADME, microsome; details: read-out: CLH
[7] = Intrinsic clearance in mouse hepatocytes assessed per million cells at 1 uM up to 120 mins; type: ADME, cell-based, Hepatocyte; details: read-out: CLH
[8] = Intrinsic clearance in rat hepatocytes assessed per million cells at 1 uM up to 120 mins; type: ADME, cell-based, Hepatocyte; details: read-out: CLH
[9] = Intrinsic clearance in dog hepatocytes assessed per million cells at 1 uM up to 120 mins; type: ADME, cell-based, Canis lupus familiaris, Hepatocyte; details: read-out: CLH
[10] = Intrinsic clearance in cynomolgus monkey hepatocytes assessed per million cells at 1 uM up to 120 mins; type: ADME, cell-based, Macaca fascicularis, Hepatocyte; details: read-out: CLH
[11] = Intrinsic clearance in human hepatocytes assessed per million cells at 1 uM up to 120 mins; type: ADME, cell-based, Hepatocyte; details: read-out: CLH
[12] = Cmax in Sprague-Dawley rat at […], iv or 10 mg/kg, po measured after 1 hr post dose; type: ADME, organism-based; details: in vivo
[13] = Tmax in dog at 1 mg/kg, po; type: ADME, organism-based, Canis lupus familiaris; details: in vivo
[14] = Cmax in dog at 1 mg/kg, po; type: ADME, organism-based, Canis lupus familiaris; set-up: dose 1 mg/kg, route oral; details: in vivo
[15] = Cmax in guinea pig up to […], iv; type: ADME, organism-based, Cavia porcellus; set-up: dose 4.9 mg/kg, route intravenous; details: in vivo
[16] = Cmax in C57Bl/6 mouse plasma at 0.3 mg/kg, po measured after 0.5 hrs by LC-MS analysis; type: ADME, organism-based; set-up: dose 0.3 mg/kg, route oral
Procedure, shortened: (§1)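 Female fasted C57Bl/6 mice, nine per dose, got a single oral dose of 0.3, 1, 3 or 10 mg/kg. Blood was drawn at 0.5 h. Three mice per group were sacrificed at 1, 2 or 4 h for plasma and liver compound levels by LC-MS, and mean maximum levels are reported.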

[17] = Cmax in C57Bl/6 mouse liver at 0.3 mg/kg, po measured after 0.5 hrs by LC-MS analysis; type: ADME, organism-based; set-up: dose 0.3 mg/kg, route oral; procedure, shortened: as §1
[18] = Tmax in C57Bl/6 mouse plasma at 0.3 to 10 mg/kg, po by LC-MS analysis; type: ADME, organism-based
Procedure, shortened: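 Healthy fasted female C57Bl/6 mice, groups of 9, single oral dose 0.3, 1, 3 or 10 mg/kg. Blood at 0.5 h; three mice per group killed at 1, 2 or 4 h for plasma and liver compound (LC-MS) and ISG expression by RT-qPCR as fold change versus vehicle.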

[19] = Ratio of drug uptake in liver to plasma in C57Bl/6 mouse at 0.3 to 10 mg/kg, po by LC-MS analysis; type: ADME, organism-based
Procedure, shortened: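 Healthy fasted female C57Bl/6 mice, 9 per dose group, given a single oral dose of 0.3, 1, 3 or 10 mg/kg. Blood taken at 0.5 h. At 1, 2 or 4 h, three mice per group were sacrificed and plasma and liver compound levels were measured by LC-MS.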

[20] = Cmax in C57Bl/6 mouse plasma at 1 mg/kg, po measured after 0.5 hrs by LC-MS analysis; type: ADME, organism-based; set-up: dose 1 mg/kg, route oral; procedure, shortened: as §1
[21] = Cmax in C57Bl/6 mouse liver at 1 mg/kg, po measured after 0.5 hrs by LC-MS analysis; type: ADME, organism-based; set-up: dose 1 mg/kg, route oral; procedure, shortened: as §1
[22] = Cmax in C57Bl/6 mouse plasma at 3 mg/kg, po measured after 0.5 hrs by LC-MS analysis; type: ADME, organism-based; set-up: dose 3 mg/kg, route oral; procedure, shortened: as §1
[23] = Cmax in C57Bl/6 mouse liver at 3 mg/kg, po measured after 0.5 hrs by LC-MS analysis; type: ADME, organism-based; set-up: dose 3 mg/kg, route oral; procedure, shortened: as §1
[24] = Cmax in C57Bl/6 mouse plasma at 10 mg/kg, po measured after 0.5 hrs by LC-MS analysis; type: ADME, organism-based; set-up: dose 10 mg/kg, route oral; procedure, shortened: as §1
[25] = Cmax in C57Bl/6 mouse liver at 10 mg/kg, po measured after 0.5 hrs by LC-MS analysis; type: ADME, organism-based; set-up: dose 10 mg/kg, route oral; procedure, shortened: as §1
[26] = system: MDR1; test: Apparent permeability across apical to basolateral side in MDCK cells expressing human MDR1 at 5 uM by LC-MS/MS analysis; type: ADME, cell-based, Canis lupus familiaris; details: dog
Procedure, shortened: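 MDCK cells transfected with human MDR1 were grown as confluent monolayers. 5 µM compound was added apically or basolaterally, with or without the P-gp inhibitor GF120918. Appearance on the opposite side was measured by LC-MS/MS to give Papp; efflux ratio = B→A/A→B without inhibitor.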

[27] = Plasma concentration in dog at 1 mg/kg, po measured after 4 hrs post dose; type: ADME, organism-based, Canis lupus familiaris
[28] = Oral bioavailability in cynomolgus monkey at 1 to 10 mg/kg administered via gavage measured up to 72 hrs post dose; type: ADME, organism-based, Macaca fascicularis; details: in vivo
[29] = Cmax in cynomolgus monkey at 1 mg/kg administered via oral gavage measured up to 72 hrs post dose; type: ADME, organism-based, Macaca fascicularis; set-up: dose 1 mg/kg, route oral; details: in vivo
[30] = Tmax in cynomolgus monkey at 1 mg/kg administered via oral gavage measured up to 72 hrs post dose; type: ADME, organism-based, Macaca fascicularis; details: in vivo
Procedure, shortened: (§2)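 Cynomolgus monkeys (five per dose) given single oral gavage doses of 1, 3 or 10 mg/kg; dose levels in different animals, staggered by 3 days. Blood sampled pre-dose and at 0.25, 0.5, 1, 2, 4, 8, 24, 48 and 72 h for plasma compound levels, cytokines (ELISA or Luminex) and gene expression (microarray); clinical signs, body weight and temperature monitored.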

[31] = Cmax in cynomolgus monkey at 3 mg/kg administered via oral gavage measured up to 72 hrs post dose; type: ADME, organism-based, Macaca fascicularis; set-up: dose 3 mg/kg, route oral; details: in vivo
[32] = Tmax in cynomolgus monkey at 3 mg/kg administered via oral gavage measured up to 72 hrs post dose; type: ADME, organism-based, Macaca fascicularis; details: in vivo; procedure, shortened: as §2
[33] = AUC (0 to last) in cynomolgus monkey at 3 mg/kg administered via oral gavage measured up to 72 hrs post dose; type: ADME, organism-based, Macaca fascicularis; set-up: dose 3 mg/kg, time 0 - last, route oral; details: in vivo
[34] = Cmax in cynomolgus monkey at 10 mg/kg administered via oral gavage measured up to 72 hrs post dose; type: ADME, organism-based, Macaca fascicularis; set-up: dose 10 mg/kg, route oral; details: in vivo
[35] = Tmax in cynomolgus monkey at 10 mg/kg administered via oral gavage measured up to 72 hrs post dose; type: ADME, organism-based, Macaca fascicularis; details: in vivo; procedure, shortened: as §2
[36] = AUC (0 to last) in cynomolgus monkey at 10 mg/kg administered via oral gavage measured up to 72 hrs post dose; type: ADME, organism-based, Macaca fascicularis; set-up: dose 10 mg/kg, route oral, time 0 - last; details: in vivo
[37] = system: Liver; test: Drug level in Sprague-Dawley rat liver at […], iv or 10 mg/kg, po; type: ADME, organism-based; details: in vivo, BLD = below limit of detection
[38] = system: Rattus norvegicus; test: Drug level in Sprague-Dawley rat systemic circulation at […], iv or 10 mg/kg, po; type: ADME, organism-based; details: in vivo, BLD = below limit of detection
[39] = Tmax in cynomolgus monkey at 1 to 10 mg/kg administered via oral gavage measured up to 72 hrs post dose; type: ADME, organism-based, Macaca fascicularis; details: in vivo; procedure, shortened: as §2

- MEC [1]: > 25 µM
- microsomal CLint at 1 µM [2]: 55 µL/min/mg
- microsomal CLint at 1 µM [3]: > 346 µL/min/mg
- microsomal CLint at 1 µM [4]: 44 µL/min/mg
- microsomal CLint at 1 µM [5]: 87 µL/min/mg
- microsomal CLint at 1 µM [6]: 25 µL/min/mg
- hepatocyte CLint at 1 µM [7]: 19 µL/min/1e6 cells
- hepatocyte CLint at 1 µM [8]: > 277 µL/min/1e6 cells
- hepatocyte CLint at 1 µM [9]: 7 µL/min/1e6 cells
- hepatocyte CLint at 1 µM [10]: 80 µL/min/1e6 cells
- hepatocyte CLint at 1 µM [11]: 6 µL/min/1e6 cells
- Cmax [12]: 314 ng/mL
- Tmax [13]: 30 min
- Cmax [14]: 125 ng/mL
- Cmax [15]: 9700 ng/mL
- Cmax [16]: 3.7 ng/mL
- Cmax [17]: 6.8 ng/g
- Tmax [18]: 30 to 60 min
- Kp [19]: 2
- Cmax [20]: 7.1 ng/mL
- Cmax [21]: 6.3 ng/g
- Cmax [22]: 2.8 ng/mL
- Cmax [23]: 23 ng/g
- Cmax [24]: 72.9 ng/mL
- Cmax [25]: 152 ng/g
- Papp A→B at 5 µM [26]: 41 ×10⁻⁶ cm/s
- concentration at 4 h [27]: 10 ng/mL
- bioavailability [28]: < 1%
- Cmax [29]: 4.12 ng/mL
- Tmax [30]: 60 to 120 min
- Cmax [31]: 11.2 ng/mL
- Tmax [32]: 30 to 120 min
- AUC(0-t) at 72 h [33]: 26.7 ng·h/mL
- Cmax [34]: 23.4 ng/mL
- Tmax [35]: 30 to 120 min
- AUC(0-t) at 72 h [36]: 57.5 ng·h/mL
- Drug uptake [37]: Bld
- Drug uptake [38]: Bld
- Tmax [39]: 15 to 120 min
Compound: Cc1cc(COc2nc(N)nc3ccn(Cc4ccccn4)c23)no1
